In ChEMBL document CHEMBL1135734, “Side-chain lactam-bridge conformational constraints differentiate the activities of salmon and human calcitonins and reveal a new design concept for potent calcitonin analogues” (J Med Chem, 2002):
Positions of bridges follow the written chain, without caps; N, C: chain ends. Non-standard residues stand in square brackets, D forms with d. Residues, ends and D or L forms follow the SMILES beside them. Orn = NCCC[C@H](N)C(=O)O

Columns and labels:
[1] = target: T1, Calcitonin receptor (Rattus norvegicus, UniProt P32214); experiment: Displacement of [125I]-salmon calcitonin (sCT) from calcitonin receptor of rat brain
T1 sequence (P32214 whole entry): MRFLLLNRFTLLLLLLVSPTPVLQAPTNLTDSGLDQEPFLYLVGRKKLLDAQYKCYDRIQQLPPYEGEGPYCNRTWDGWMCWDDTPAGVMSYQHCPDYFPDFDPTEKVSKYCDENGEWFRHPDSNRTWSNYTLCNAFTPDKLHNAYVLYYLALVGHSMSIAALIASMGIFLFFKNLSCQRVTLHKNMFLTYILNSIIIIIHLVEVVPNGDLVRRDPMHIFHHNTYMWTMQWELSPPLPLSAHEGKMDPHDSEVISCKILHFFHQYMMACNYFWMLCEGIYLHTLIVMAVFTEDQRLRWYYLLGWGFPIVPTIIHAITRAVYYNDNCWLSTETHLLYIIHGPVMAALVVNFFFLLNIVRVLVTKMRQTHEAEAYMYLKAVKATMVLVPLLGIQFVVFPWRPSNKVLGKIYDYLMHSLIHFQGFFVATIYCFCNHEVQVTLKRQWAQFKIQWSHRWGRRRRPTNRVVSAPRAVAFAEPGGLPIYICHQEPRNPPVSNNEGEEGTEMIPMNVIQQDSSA
How it was run: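 Male Sprague–Dawley rat (250–350 g) brain membranes (~0.63 mg protein/tube) were shaken on ice for 30 min with 10 pM final [125I-Tyr22]sCT and competitor in 50 mM Tris-HCl pH 7.4 with 34 μM bacitracin. Tubes were centrifuged and the pellets washed, SDS-solubilized and scintillation counted. Nonspecific binding was taken with 1 μM sCT. IC50 came from probit analysis, and relative affinity set sCT = 100%.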

[2] = target: T2, Calcitonin receptor (Homo sapiens, UniProt P30988); experiment: Inhibition of [125I]-salmon calcitonin (sCT) binding to human calcitonin receptor I1 expressed in HEK293 cells; assay type: cell-based
T2 sequence (P30988 whole entry): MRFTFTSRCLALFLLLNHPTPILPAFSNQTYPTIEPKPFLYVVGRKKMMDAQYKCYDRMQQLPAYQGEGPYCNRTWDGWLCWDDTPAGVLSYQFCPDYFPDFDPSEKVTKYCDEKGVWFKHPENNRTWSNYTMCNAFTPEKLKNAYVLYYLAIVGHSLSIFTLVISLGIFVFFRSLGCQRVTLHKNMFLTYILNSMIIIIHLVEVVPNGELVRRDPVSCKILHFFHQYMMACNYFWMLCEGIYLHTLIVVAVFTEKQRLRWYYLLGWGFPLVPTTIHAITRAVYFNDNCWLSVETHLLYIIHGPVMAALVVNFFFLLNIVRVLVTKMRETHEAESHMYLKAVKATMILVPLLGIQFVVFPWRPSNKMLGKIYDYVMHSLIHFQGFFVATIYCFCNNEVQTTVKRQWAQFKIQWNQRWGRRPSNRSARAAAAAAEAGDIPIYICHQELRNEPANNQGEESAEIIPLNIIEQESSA

Row | Structure (SMILES) | IC50 [1] | Ki ([2]; hek293) | Ki [2]
1 | CC(C)C[C@H](NC(=O)[C@H](CCCCN)NC(=O)CNC(=O)[C@H](CC(C)C)NC(=O)[C@@H](NC(=O)[C@H](CS)NC(=O)[C@@H](NC(=O)[C@H](CO)NC(=O)[C@H](CC(C)C)NC(=O)[C@H](CC(N)=O)NC(=O)[C@H](CO)NC(=O)[C@@H](N)CS)[C@@H](C)O)C(C)C)C(=O)N[C@@H](CO)C(=O)N[C@@H](CCC(N)=O)C(=O)N[C@@H](CCC(=O)O)C(=O)N[C@@H](CC(C)C)C(=O)N[C@H]1CC(=O)NCCC[C@@H](C(=O)N[C@@H](Cc2ccc(O)cc2)C(=O)N2CCC[C@H]2C(=O)N[C@@H](CCCN=C(N)N)C(=O)N[C@H](C(=O)N[C@@H](CC(N)=O)C(=O)N[C@H](C(=O)NCC(=O)N[C@@H](CO)C(=O)NCC(=O)N[C@H](C(=O)N2CCC[C@H]2C(N)=O)[C@@H](C)O)[C@@H](C)O)[C@@H](C)O)NC(=O)[C@H](CCC(N)=O)NC(=O)[C@H](CC(C)C)NC(=O)[C@H](CCCCN)NC1=O | 0.326 nM | 0.023 nM | 
2 | CC[C@H](C)[C@H](NC(=O)[C@H](C)NC(=O)[C@@H](NC(=O)[C@H](CCC(N)=O)NC(=O)[C@@H]1CCCN1C(=O)[C@H](Cc1ccccc1)NC(=O)[C@@H](NC(=O)[C@H](Cc1c[nH]cn1)NC(=O)[C@@H]1CCCN1C(=O)[C@H](CCCCN)NC(=O)[C@H](CC(N)=O)NC(=O)[C@H](Cc1ccccc1)NC(=O)[C@H](CC(=O)O)NC(=O)[C@H](CCC(N)=O)NC(=O)[C@@H](NC(=O)[C@H](Cc1ccc(O)cc1)NC(=O)[C@@H](NC(=O)CNC(=O)[C@H](CC(C)C)NC(=O)[C@H](CCSC)NC(=O)[C@@H]1CSSC[C@H](N)C(=O)NCC(=O)N[C@@H](CC(N)=O)C(=O)N[C@@H](CC(C)C)C(=O)N[C@@H](CO)C(=O)N[C@@H]([C@@H](C)O)C(=O)N1)[C@@H](C)O)[C@@H](C)O)[C@@H](C)O)[C@@H](C)O)C(=O)NCC(=O)N[C@H](C(=O)NCC(=O)N[C@@H](C)C(=O)N1CCC[C@H]1C(N)=O)C(C)C (H-CGNLSTCMLGTYTQDFNKPHTFPQTAIGVGAP-NH2; disulfide 1-7) | > 5000 nM | 400 nM | 
3 | CC(C)C[C@H](NC(=O)[C@H](CCCCN)NC(=O)CNC(=O)[C@H](CC(C)C)NC(=O)[C@@H](NC(=O)[C@H](CS)NC(=O)[C@@H](NC(=O)[C@H](CO)NC(=O)[C@H](CC(C)C)NC(=O)[C@H](CC(N)=O)NC(=O)[C@H](CO)NC(=O)[C@@H](N)CS)[C@@H](C)O)C(C)C)C(=O)N[C@@H](CO)C(=O)N[C@@H](CCC(N)=O)C(=O)N[C@@H](CCC(=O)O)C(=O)N[C@@H](CC(C)C)C(=O)N[C@H]1CC(=O)NCCC[C@@H](C(=O)N[C@@H](Cc2ccc(O)cc2)C(=O)N2CCC[C@H]2C(=O)N[C@@H](CCCN=C(N)N)C(=O)N[C@H](C(=O)N[C@@H](CC(N)=O)C(=O)N[C@H](C(=O)NCC(=O)N[C@@H](CO)C(=O)NCC(=O)N[C@H](C(=O)N2CCC[C@H]2C(N)=O)[C@@H](C)O)[C@@H](C)O)[C@@H](C)O)NC(=O)[C@H](Cc2c[nH]cn2)NC(=O)[C@H](CC(C)C)NC(=O)[C@H](CCCCN)NC1=O (H-CSNLSTCVLGKLSQELDKLH[Orn]YPRTNTGSGTP-NH2; lactam 17-21) | 0.249 nM | 0.069 nM | 
4 | CC[C@H](C)[C@H](NC(=O)[C@H](C)NC(=O)[C@@H](NC(=O)[C@H](CCC(N)=O)NC(=O)[C@@H]1CCCN1C(=O)[C@H](Cc1ccccc1)NC(=O)[C@@H](NC(=O)[C@H](Cc1cnc[nH]1)NC(=O)[C@H](Cc1ccccc1)NC(=O)[C@@H]1CCCN1C(=O)[C@H](CC(N)=O)NC(=O)[C@H](Cc1ccccc1)NC(=O)[C@H](CC(=O)O)NC(=O)[C@H](CCC(N)=O)NC(=O)[C@@H](NC(=O)[C@H](Cc1ccc(O)cc1)NC(=O)[C@@H](NC(=O)CNC(=O)[C@H](CC(C)C)NC(=O)[C@H](CCSC)NC(=O)[C@@H]1CSSC[C@H](N)C(=O)NCC(=O)N[C@@H](CC(N)=O)C(=O)N[C@@H](CC(C)C)C(=O)N[C@@H](CO)C(=O)N[C@@H]([C@@H](C)O)C(=O)N1)[C@@H](C)O)[C@@H](C)O)[C@@H](C)O)[C@@H](C)O)C(=O)NCC(=O)N[C@H](C(=O)NCC(=O)N[C@@H](C)C(=O)N1CCC[C@H]1C(N)=O)C(C)C (H-CGNLSTCMLGTYTQDFNPFHTFPQTAIGVGAP-NH2; disulfide 1-7) | 1910 nM | 1230 nM | 
5 | CC(C)C[C@H](NC(=O)[C@H](CCCCN)NC(=O)CNC(=O)[C@H](CC(C)C)NC(=O)[C@@H](NC(=O)[C@@H]1CSSC[C@H](N)C(=O)N[C@@H](CO)C(=O)N[C@@H](CC(N)=O)C(=O)N[C@@H](CC(C)C)C(=O)N[C@@H](CO)C(=O)N[C@@H]([C@@H](C)O)C(=O)N1)C(C)C)C(=O)N[C@@H](CO)C(=O)N[C@@H](CCC(N)=O)C(=O)N[C@@H](CCC(=O)O)C(=O)N[C@@H](CC(C)C)C(=O)N[C@@H](Cc1c[nH]cn1)C(=O)N[C@@H](CCCCN)C(=O)N[C@@H](CC(C)C)C(=O)N[C@@H](CCC(N)=O)C(=O)N[C@H](C(=O)N[C@@H](Cc1ccc(O)cc1)C(=O)N1CCC[C@H]1C(=O)N[C@@H](CCCNC(=N)N)C(=O)N[C@H](C(=O)N[C@@H](CC(N)=O)C(=O)N[C@H](C(=O)NCC(=O)N[C@@H](CO)C(=O)NCC(=O)N[C@H](C(=O)N1CCC[C@H]1C(N)=O)[C@@H](C)O)[C@@H](C)O)[C@@H](C)O)[C@@H](C)O | 0.377 nM |  | […]
6 | CC[C@H](C)[C@H](NC(=O)[C@H](C)NC(=O)[C@@H](NC(=O)[C@H](CCC(N)=O)NC(=O)[C@@H]1CCCN1C(=O)[C@H](Cc1ccccc1)NC(=O)[C@@H](NC(=O)[C@H](Cc1cnc[nH]1)NC(=O)CNC(=O)[C@@H]1CCCN1C(=O)[C@H](CC(N)=O)NC(=O)[C@H](Cc1ccccc1)NC(=O)[C@H](CC(=O)O)NC(=O)[C@H](CCC(N)=O)NC(=O)[C@@H](NC(=O)[C@H](Cc1ccc(O)cc1)NC(=O)[C@@H](NC(=O)CNC(=O)[C@H](CC(C)C)NC(=O)[C@H](CCSC)NC(=O)[C@@H]1CSSC[C@H](N)C(=O)NCC(=O)N[C@@H](CC(N)=O)C(=O)N[C@@H](CC(C)C)C(=O)N[C@@H](CO)C(=O)N[C@@H]([C@@H](C)O)C(=O)N1)[C@@H](C)O)[C@@H](C)O)[C@@H](C)O)[C@@H](C)O)C(=O)NCC(=O)N[C@H](C(=O)NCC(=O)N[C@@H](C)C(=O)N1CCC[C@H]1C(N)=O)C(C)C (H-CGNLSTCMLGTYTQDFNPGHTFPQTAIGVGAP-NH2; disulfide 1-7) | > 5000 nM | > 2500 nM | 
7 | CC[C@H](C)[C@H](NC(=O)[C@H](C)NC(=O)[C@@H](NC(=O)[C@H](CCC(N)=O)NC(=O)[C@@H]1CCCN1C(=O)[C@H](Cc1ccccc1)NC(=O)[C@@H]1CCCNC(=O)C[C@H](NC(=O)[C@H](Cc2ccccc2)NC(=O)[C@H](CC(=O)O)NC(=O)[C@H](CCC(N)=O)NC(=O)[C@@H](NC(=O)[C@H](Cc2ccc(O)cc2)NC(=O)[C@@H](NC(=O)CNC(=O)[C@H](CC(C)C)NC(=O)[C@H](CCSC)NC(=O)[C@H](CS)NC(=O)[C@@H](NC(=O)[C@H](CO)NC(=O)[C@H](CC(C)C)NC(=O)[C@H](CC(N)=O)NC(=O)CNC(=O)[C@@H](N)CS)[C@@H](C)O)[C@@H](C)O)[C@@H](C)O)C(=O)N[C@@H](CCCCN)C(=O)N[C@@H](Cc2ccccc2)C(=O)N[C@@H](Cc2c[nH]cn2)C(=O)N1)[C@@H](C)O)C(=O)NCC(=O)N[C@H](C(=O)NCC(=O)N[C@@H](C)C(=O)N1CCC[C@H]1C(N)=O)C(C)C (H-CGNLSTCMLGTYTQDFDKFH[Orn]FPQTAIGVGAP-NH2; lactam 17-21) | 173 nM |  | 
8 | CC[C@H](C)[C@H](NC(=O)[C@H](C)NC(=O)[C@@H](NC(=O)[C@H](CCC(N)=O)NC(=O)[C@@H]1CCCN1C(=O)[C@H](Cc1ccccc1)NC(=O)[C@@H](NC(=O)[C@H](Cc1c[nH]cn1)NC(=O)[C@H](Cc1ccccc1)NC(=O)[C@H](CCCCN)NC(=O)[C@H](CC(N)=O)NC(=O)[C@H](Cc1ccccc1)NC(=O)[C@H](CC(=O)O)NC(=O)[C@H](CCC(N)=O)NC(=O)[C@@H](NC(=O)[C@H](Cc1ccc(O)cc1)NC(=O)[C@@H](NC(=O)CNC(=O)[C@H](CC(C)C)NC(=O)[C@H](CCSC)NC(=O)[C@@H]1CSSC[C@H](N)C(=O)NCC(=O)N[C@@H](CC(N)=O)C(=O)N[C@@H](CC(C)C)C(=O)N[C@@H](CO)C(=O)N[C@@H]([C@@H](C)O)C(=O)N1)[C@@H](C)O)[C@@H](C)O)[C@@H](C)O)[C@@H](C)O)C(=O)NCC(=O)N[C@H](C(=O)NCC(=O)N[C@@H](C)C(=O)N1CCC[C@H]1C(N)=O)C(C)C | 2450 nM |  | 
